Assay outcomes (PubChem)
XBP1 UPR activ: activators of adaptive arm of unfolded protein response (XBP1); 330,000 compounds, 0.33% hits; CHO-XBP1 luciferase reporter, IRE1-XBP1 UPR activation, luminescence; percent of tunicamycin response, DMSO as zero; activation, % at 20 µM;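 active means versus positive control, 20 µM dose yields 30% or more activation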;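 further: 100% = tunicamycin at 10 µg/mL and 0% = DMSO only wells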
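Material: CHO cell line with stable XBP1 luciferase reporter; buffer or medium: F12 medium containing 10% fetal bovine serum; compound: single point, 20 µM final compound, 1% DMSO; incubation: 6 h treatment, 37 °C; measured by: glow luminescence from Steady-Glo reagent; evaluation: activation, % of tunicamycin; control set: tunicamycin high, DMSO low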
MPTP block: permeability transition pore inhibition; isolated mouse mitochondria, Ca2+ swelling absorbance, 30 min; 360,000 compounds, 1.4% hits; AID 602449; inhibition, % at 10 µM;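 active means inhibition of 50% or more, scaled per plate between neutral and stimulator controls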;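 further: 0% = DMSO wells given calcium and 100% = 1 mM EGTA wells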
UPR CHOP act: apoptotic UPR (CHOP) activation | AID 449763 | 330,000 compounds, 0.34% hits | activation, % at 10 µM | CHO-CHOP luciferase reporter, luminescence; percent of tunicamycin response over DMSO baseline;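 active means at 10 µM dose, activation of 40% or more, normalized to positive control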;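 further: 100% = tunicamycin at 10 µg/mL and 0% = DMSO alone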
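assay system = CHO CHOP reporter cells | amount = 500 CHO-CHOP cells per well | buffer or medium = F12 with 10% FBS | incubation = 16-18 h cell attachment, then 6 h compound exposure, 37 °C | detection = luminescence read with Steady-Glo | read-out = percent activation relative to tunicamycin control | controls = tunicamycin high control, DMSO low control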
CHOP inh: inhibitors of CHOP induction in ER stress response. inhibition, % at 10 µM. 220,000 compounds, 3.8% hits. CHO-K1 CHOP-promoter luciferase, tunicamycin-induced, 15-18 h;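 active means compounds that reduced the stress-induced luciferase reporter signal by more than about 70% of percent inhibition, limit read from the data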;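 further: 0% = tunicamycin plus vehicle and 100% = wells without tunicamycin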
aDG glyco up: alpha-DG glycosylation activation. Pro5-aDG cells, alpha-DG glycosylation AlphaScreen (IIH6); 0% Pro5, 100% B10-LARGE cell signal. activation, % at 10 µM. 360,000 compounds, 0.22% hits;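 active means activation of at least 8% versus controls, or a plate z-score of at least 8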;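 further: Pro5 are CHO cells carrying HIG-tagged alpha-DG that lacks glycosylation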
GRIN3A LBD mod: modulates the human NR3A ligand-binding domain | 340,000 compounds, 2.5% hits | AID 1259313 | NR3A LBD differential scanning fluorimetry, Tm shift; 0% = protein alone, 100% = glycine-bound protein | Tm shift relative to glycine control, % at 25 µM;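 active means melting temperature shift of at least 10% of the positive control shift, at one fixed dose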
* = called active by the depositor; nt = not tested or not shown; ! = a repeat was not active. Only some compounds are listed: those with a hit (about 5.6% of all), similar ones and a draw of the others.

SMILES	XBP1 UPR activ	MPTP block	UPR CHOP act	CHOP inh	aDG glyco up	GRIN3A LBD mod
CCCCN(CC)CCCNC(=O)c1cc2cc3ccc(OC)cc3nc2o1	-1	1	0	nt	0	2
N#C/C(=C\c1ccc(-c2ccc(Br)cc2)o1)C(=O)NCCc1c[nH]c2ccccc12	9	3	-2	63	1	27*
COc1cc(/C=N/Nc2ccc(C(F)(F)F)cn2)ccc1O	4	1	0	28	0	30*
O=C(OCC(=O)N1CCCCC1)c1cc(=O)[nH]c2ccccc12	-1	-1	3	nt	0	-3
Cc1ccc(Oc2c(F)c(F)nc(N3CCCC3)c2F)cc1	-2	6	4	48	0	13*
CS(=O)(=O)N1CCC(C(=O)Nc2cc(Cl)cc(Cl)c2)CC1	-2	0	0	-15	0	-3
Cc1ccccc1C(=O)NCC(=O)OCCOc1ccc(C(C)C)c(C)c1	-1	0	0	nt	0	3
Cc1ccc(S(=O)(=O)N2C3CCCCC3O[C@H]2CC(=O)c2cccc3ccccc23)cc1 (stereo not given in full)	nt	0	nt	nt	1	nt
CC(C)C(NC(=O)c1ccccc1NC(=O)C(C)(C)C)C(=O)N1CCOCC1 (stereo not given)	-2	0	0	nt	0	0
CCOc1ccccc1OCCOc1ccccc1CC	-4	0	-2	76*	0	3
CC(C)NS(=O)(=O)c1ccc(CCC(=O)Nc2cc(Cl)ccc2Oc2ccccc2)cc1	-3	11	3	50	2	-2
CC(C)n1c2ccccc2c2nc3ccccc3nc21	3	3	-4	72*	0	8
O=C(/C=C/c1ccc([N+](=O)[O-])cc1)Nc1cccc(C(=O)Nc2ccccc2C(=O)O)c1	nt	1	nt	nt	0	17*
Cc1ccc(C(=O)N(C)CCOc2ccccc2)cc1S(=O)(=O)N1CCCCC1	-1	0	-2	nt	0	7
CCOC(=O)c1ccc(N=C2SC(C(=O)NC)CC(=O)N2Cc2ccc(F)cc2)cc1 (stereo not given)	-2	0	0	28	0	-8
Cc1oc2c(c1C(=O)N1CCC(C)CC1)C(=O)c1ccccc1C2=O	-4	nt	2	4	nt	0
O=C(Nc1cccc(Cl)c1)NC1CC2CCC(C1)N2Cc1ccco1 (stereo not given)	0	-1	0	4	1	1
O=C(NC1CCCCC1)C(c1ccc(F)cc1)N(C(=O)c1csnn1)C1CCCC1 (stereo not given)	-2	-2	-1	nt	0	-1
O=C(COc1ccc(/C=N/NC(=O)c2ccccc2O)cc1)Nc1ccccc1	-2	-2	10	-21	0	16*
Oc1ccc(N=Nc2n[nH]c(-c3ccc(Cl)cc3)n2)cc1	-4	2	5	75*	0	24*
COC(=O)c1sc(NC(=O)CSc2nnnn2-c2cccc(OC)c2)nc1C	-2	0	-2	55	0	-3
O=c1[nH]c(=S)[nH]c2nccnc12	nt	-1	nt	nt	0	-1
COc1ccc(NC(=O)CC2C(=O)N(Cc3ccccc3)C(=S)N2CCN2CCOCC2)cc1 (stereo not given)	-1	1	4	5	0	-2
C1=C(c2ccccc2)N2CCN=C2S1	-1	0	0	86*	0	-9
Cc1cccc2c(N=Nc3ccc(S(=O)(=O)Nc4ccc(Cl)cc4)cc3[N+](=O)[O-])c(O)[nH]c12	-2	2	-1	6	0	-3
SMILES	XBP1 UPR activ	MPTP block	UPR CHOP act	CHOP inh	aDG glyco up	GRIN3A LBD mod
CCCCCCCC/C=C\CCCCCCCC(=O)O	-3	2	0	-4	0	3
O=C(c1cc(-c2ccc(O)cc2)on1)N1CCN(c2ccccc2)CC1	3	-1	0	nt	0	12*
Cc1ccc(C)c(N2CCN(C(=O)c3ccc(CSc4nc5ccncc5[nH]4)cc3)CC2)c1	1	0	4	72*	0	-4
O=C(/C=C/c1ccc2ccccc2n1)N1CCN(S(=O)(=O)c2ccccc2F)CC1	-4	1	1	70*	0	0
Cc1nn(Cc2ccccc2Cl)c2sc(C(=O)Nc3nccs3)cc12	5	0	-2	84*	0	-12
C#CCOCCOCCOCCNc1nc(N2CCN(C(=O)CCCCCCCCCCNC(=O)[C@H](CCCCN)n3cc(C)nn3)CC2)nc(N2CCN(C(=O)CCCCCCCCCCNC(=O)[C@@H]([C@H](C)CC)n3cc(CCCCCN)nn3)CC2)n1	9	-9	-2	nt	0	nt
CCCCCCCCC(=O)NNC(=O)c1c(O)c2ccccc2n(CC)c1=O	-2	11	1	52	0	-10
O=C(NCC(c1ccco1)N1CCCCC1)c1cccnc1 (stereo not given)	-3	0	-1	nt	0	2
COc1ccccc1Nc1ccc(NC(=O)c2cccc([N+](=O)[O-])c2C)cc1	1	4	4	nt	0	19*
O=C(Nc1cc(Cl)ccc1N1CCCC1)C1=COCCO1	-4	-1	-2	nt	2	-1
Cc1ccc(-n2c(SCC(=O)NCc3ccco3)nc3c(sc4ccccc43)c2=O)cc1	-1	3	3	-37	0	10*
COCCn1c(SCC#N)nnc1-c1ccc([N+](=O)[O-])cc1	-2	-2	1	5	0	-2
CN=c1scc(-c2ccc(F)cc2)n1/N=C/c1ccc(O)c(O)c1	-4	4	31	72*	-1	6
CC(NC(=O)c1ccccc1)C(=O)OCC(=O)c1c(N)n(C)c(=O)n(C)c1=O (stereo not given)	-3	-1	0	nt	0	0
CCOC(=O)Cc1ccc(NC(=O)c2ccc(C(C)(C)C)cc2)cc1	-3	-3	-1	86*	0	-4
CN(/N=C/c1c[nH]c2ccccc12)c1cnn(-c2ccc(F)c(Cl)c2)c(=O)c1Cl	1	1	3	67	0	259*
COc1cc(N/C(N)=N/c2nc(C)cc(C)n2)c(OC)cc1Cl	-1	6	-1	32	2	0
CN(C(=O)CCNC(=O)Cn1cnc2ccccc2c1=O)c1ccccc1F	-4	0	-1	nt	0	1
COc1ccc(OC)c(CCNC(=O)c2ccccc2NC(=O)C2=C(C)OCCS2)c1	-7	2	-2	nt	0	1
Cc1ccc(NS(=O)(=O)c2ccc(C(=O)N3CCN(c4ccccn4)CC3)cc2)cc1	-4	19	-3	50	6.3*	0
FC(F)(F)c1nnc2c(Sc3ccccc3)nc3ccccc3n12	5	1	1	33	0	0
CC/C(=N\NC(=O)c1ccncc1)C12CC3CC(CC(C3)C1)C2	-2	3	-2	30	0	-2
O=c1c2ccccc2c(/C=N/c2ncn[nH]2)c(O)n1Cc1ccccc1	0	2	4	16	0	15*!
